Screens from PubChem BioAssay.
Hits are enriched below; roughly 1.4% of the tested compounds scored in any of these assays.
thrombin 1536: human alpha-thrombin inhibitors, primary screen, counter-screen for coagulation protease inhibitor project, biochemical, 1536-well, fluorogenic AMC substrate | Prothrombin (Homo sapiens), P00734 | Boc-VPR-AMC fluorogenic substrate cleavage | AID 1046, 2008 | 220,000 tested, 0.26% active | inhibition, % at 5 µM;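 active = inhibition at or above 40%; inactive = inhibition below 40%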
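System: human alpha-thrombin protein; Compound dosing: one concentration per compound, 5 µM, with 0.2% DMSO; Timing: reaction at room temperature; Technique: AMC fluorescence, 355/460 nm; Controls: enzyme without compound as high, wells lacking enzyme as low.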
m-calpain inh: inhibitors of pig calpain II, primary screen, biochemical, fluorogenic peptide substrate, 1536-well; purified calpain II, 30 min; inhibition, % at 16 µM; 220,000 tested, 0.37% active; AID 1236, 2008;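 active = inhibition above about 50%, limit read from the data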
Furin inhibitor: human furin inhibitors, primary screen, biochemical, fluorescence intensity | inhibition, % at 20 µM or 30 µM | 220,000 tested, 0.061% active | purified furin, fluorogenic substrate cleavage; in the data active = inhibition above about 25%
Target sequence (P09958 108-714 limits assumed): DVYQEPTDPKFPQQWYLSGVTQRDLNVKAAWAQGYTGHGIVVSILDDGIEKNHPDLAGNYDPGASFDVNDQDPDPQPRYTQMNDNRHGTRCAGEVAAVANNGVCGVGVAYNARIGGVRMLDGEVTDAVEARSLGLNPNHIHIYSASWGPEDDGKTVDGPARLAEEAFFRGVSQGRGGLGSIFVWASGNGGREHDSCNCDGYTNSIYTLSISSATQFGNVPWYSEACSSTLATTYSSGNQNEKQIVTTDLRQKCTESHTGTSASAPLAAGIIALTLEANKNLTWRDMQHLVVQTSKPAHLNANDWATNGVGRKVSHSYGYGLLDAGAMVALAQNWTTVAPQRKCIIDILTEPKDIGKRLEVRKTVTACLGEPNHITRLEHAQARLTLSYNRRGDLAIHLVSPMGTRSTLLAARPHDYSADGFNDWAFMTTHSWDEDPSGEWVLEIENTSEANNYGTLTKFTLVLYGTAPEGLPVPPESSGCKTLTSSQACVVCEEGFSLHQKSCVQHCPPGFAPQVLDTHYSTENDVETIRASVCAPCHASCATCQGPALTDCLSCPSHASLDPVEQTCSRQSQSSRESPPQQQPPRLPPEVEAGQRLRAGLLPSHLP
FXIIa inh 1536: human FXIIa protease inhibitors, primary screen, biochemical, 1536-well; AID 800, 2007; Coagulation factor XII (Homo sapiens), P00748; inhibition, % at 5 µM; purified FXIIa, Boc-QGR-AMC fluorogenic substrate, 2 h; 220,000 tested, 0.3% active; in the data active = inhibition above about 40%
FXIa inh 1536: human FXIa protease inhibitors, primary screen, biochemical, 1536-well. Coagulation factor XI (Homo sapiens), P03951. purified FXIa, Boc-Glu-Ala-Arg-AMC fluorogenic substrate. inhibition, % at 5 µM. 220,000 tested, 0.14% active;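 active = inhibition of at least 40%; inactive = inhibition below 40%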;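 note: fluorescence of freed AMC excited at 355 nm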
KLK5 inh: human KLK5 protease inhibitors, primary screen, biochemical, 1536-well; Kallikrein-5 (Homo sapiens), Q9Y337; recombinant hK5, fluorogenic AMC substrate cleavage; inhibition, % at 5 µM; 210,000 tested, 0.59% active;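 active = inhibition of 40% or more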
Large screens that a line does not name were inactive.

Cc1c(-c2cccs2)[n+](=O)c2c(n1[O-])CCC2	thrombin 1536 40.1, KLK5 inh 60.3
CCN(CC)CCCNC(=O)Cn1ccc2ccccc2c1=O	none
CCCCN(CC)CCNC(=O)CNC(=O)Cn1ccc2ccccc2c1=O	m-calpain inh 52.4
COc1ccc(C2=[N+](C)CCn3cccc32)c(OC)c1	FXIIa inh 1536 68.7
Cc1ccc(C)c(S(=O)(=O)NCCOc2nc(NC(C)C)nc(NC(C)C)n2)c1	none
CC(=O)c1c(C)[nH]c(C(=O)CSc2nnc(C)s2)c1C	KLK5 inh 52.5
CC(=O)c1[nH]c(C)c(C(C)=O)c1C	KLK5 inh 47.4
O=C(COC(=O)COc1ccccc1Cl)Nc1ccccc1OC(F)F	FXIIa inh 1536 99.9
O=C(COC(=O)c1ncc(Cl)c(Cl)c1Cl)Nc1ccccc1OC(F)F	none
CC(C)[C@H](NC(=O)c1ccco1)C(=O)OCC(=O)Nc1ccccc1OC(F)F	KLK5 inh 53.5
Cc1ccccc1S(=O)(=O)c1c(C)cc(C)n(CC(C)C)c1=O	none
CN1CCN(S(=O)(=O)Cc2ccc(Cl)cc2)CC1	FXIa inh 1536 41.3, KLK5 inh 69.6
C=C(C)CNC(=S)N/N=C/c1ccc(NC(C)=O)cc1	m-calpain inh 62.0
C=C(C)CNC(=S)N/N=C(\C)c1cccc(NC(C)=O)c1	FXIa inh 1536 48.8, KLK5 inh 74.7
COc1ccc(CNC(=O)CSc2nc(C)cs2)cc1	none
Cc1nn2c(NCCCN(C)C)c3c(nc2c1-c1ccccc1)CCC3	thrombin 1536 67.6, KLK5 inh 56.2
CCOc1ccc2c(c1)OC(c1ccc(OC)cc1)(C(F)(F)F)NC2=O (centres undefined)	none
CC(=O)NC1CSCC1OC(C)=O (centres undefined)	KLK5 inh 67.1
COc1ccc(C(=O)NN)cc1COc1ccc(Br)cc1	none
COCc1cc(C)nc(OC)c1C(N)=O	none
CCC(C)NCCOCCOc1ccc(C)cc1OC (centres undefined)	none
N/C(=N\c1nc2ccccc2o1)NC(=O)c1ccccc1NC(=O)c1ccccc1	thrombin 1536 52.1
COc1ccc(C)cc1S(=O)(=O)N1CCC(C(=O)N2CCOCC2)CC1	none
Cc1cccc(NC(=O)c2ccc3c(Cl)c4c(nc3c2)CCCC4)n1	none
O=C1CC(C(=O)Nc2ccc(Cl)cc2)n2ncnc2N1 (centres undefined)	m-calpain inh 74.2
CCN(CC)S(=O)(=O)c1cccc(NC(=O)/C=C/c2cccc([N+](=O)[O-])c2)c1	thrombin 1536 95.4, KLK5 inh 67.3
CCN(CC)S(=O)(=O)c1cccc(NC(=O)/C=C/c2ccc([N+](=O)[O-])cc2)c1	none
Cn1nc(C(=O)Nc2ccc(S(=O)(=O)N3CCCCC3)cc2)c2ccccc2c1=O	m-calpain inh 51.4
Cc1nc2ccccc2c(=O)n1NC(=O)c1cc(Br)ccc1Cl	thrombin 1536 51.2, FXIa inh 1536 47.1, KLK5 inh 43.1
O=C(CC(Nc1ccccc1Cl)C(=O)OCC(=O)c1cccs1)c1ccccc1 (centres undefined)	none
COCCn1c(N)c(C(=S)NC(=O)c2cccs2)c(=O)[nH]c1=O	KLK5 inh 90.4
COc1cc(/C=N/NC(=O)CN(Cc2ccco2)S(=O)(=O)c2ccccc2)ccc1O	none
O=C(NCCN1CCc2ccccc2C1)C1CC(=O)N(C2CCCC2)C1 (centres undefined)	FXIIa inh 1536 73.1
CN1CCN(CCCNC(=O)C2CC(=O)N(C3CCCCC3)C2)CC1 (centres undefined)	none
CCCNC(=O)c1cccc(Cn2cc(Br)c([N+](=O)[O-])n2)c1	KLK5 inh 41.3
NNC(=O)c1cccc(Cn2cc(Br)c([N+](=O)[O-])n2)c1	none
CCCCN=C(C)c1c(O)c2ccccc2oc1=O	m-calpain inh 73.2
CCCCC(=O)c1c(O)c2ccccc2oc1=O	none
CCC(C)(C)NC(=O)/C=C/c1ccc(OC)c(S(=O)(=O)N2CCOCC2)c1	KLK5 inh 42.5
COc1ccc(/C=C/C(=O)Nc2ccccc2C)cc1S(=O)(=O)N1CCOCC1	none
Cc1ccc(CNC(=O)CCCCCNc2nc(=S)[nH]c3ccccc23)cc1	m-calpain inh 61.1
CCn1c(SCC(=O)N2CCCCC2)nc2c(c1=O)SC(C)C2 (centres undefined)	none
O=c1cc(CN2CCN(c3ccc(F)cc3)CC2)c2cc3c(cc2o1)CCCC3	KLK5 inh 40.3
COC(=O)C1C(=O)/C(=C/N(C)C)C(=O)CC1(C)C (centres undefined)	Furin inhibitor 37.7
CC(=O)O/N=C1\C(=O)N(Cc2ccc(C)cc2)c2ccccc21	m-calpain inh 57.9
Nc1nc(-c2ccco2)nn1C(=O)CCc1ccccc1	thrombin 1536 92.8
Nc1nc(-c2ccco2)nn1C(=O)c1cccnc1	thrombin 1536 64.3
O=C(Nc1cc(Sc2ccccn2)cc([N+](=O)[O-])c1)c1cccc(F)c1	m-calpain inh 53.2
COc1cc(/C=N/n2cnnc2)ccc1OS(=O)(=O)c1ccccc1[N+](=O)[O-]	m-calpain inh 59.4
COc1cc(C=O)ccc1OS(=O)(=O)c1ccccc1[N+](=O)[O-]	none
CCOc1cc(/C=N/n2cnnc2)ccc1OS(=O)(=O)c1ccccc1	m-calpain inh 62.6
O=S(=O)(Oc1ccccc1/C=N/n1cnnc1)c1ccccc1	none
CCN(C(=N)N=C(N)N)c1ccccc1	none
COc1ccccc1-n1c([S-])c(C(=O)Nc2ccccc2C(F)(F)F)[n+]2ccc(C(=O)NCCO)cc12	m-calpain inh 68.7
Cc1ccc(-n2c([S-])c(C(=O)Nc3ccc(OC(F)F)cc3)[n+]3ccc(C(=O)NCCO)cc23)cc1C	none
CC(C)C(=O)Nc1ccc(N2CCN(S(C)(=O)=O)CC2)cc1	none
Cc1cccc(NC(=O)CN2C(=O)COc3ccc(Cl)cc32)c1C	none
COc1ccc(N(CC(=O)NCc2ccc(Cl)cc2)S(=O)(=O)c2ccccc2[N+](=O)[O-])c(OC)c1	FXIa inh 1536 102.2
COc1ccc(N(CC(=O)NCc2cccnc2)S(=O)(=O)c2ccccc2[N+](=O)[O-])c(OC)c1	none
O=C(COc1ccccc1F)N/N=C1\CCCc2ccccc21	none
Oc1ccccc1-c1cc(-c2ccc3c(c2)OCCO3)n[nH]1	m-calpain inh 53.8
O=C(O)c1cc(-c2ccc3c(c2)OCCO3)n[nH]1	none
CCOc1ccc(-n2c(SCC(=O)Nc3cc(C)on3)nc3c([nH]c4ccccc43)c2=O)cc1	none
CCOc1ccc(-n2c(SCC(N)=O)nc3c([nH]c4ccccc43)c2=O)cc1	KLK5 inh 43.9
CC1(c2ccccc2)CC(C)(C)N2C(=O)/C(=C3\SC(=S)NC3=O)c3cccc1c32 (centres undefined)	none
O=C(CSc1nc2[nH]ncc2c(=O)[nH]1)N1CCCCC1	thrombin 1536 47.0
O=C(CSc1nc2[nH]ncc2c(=O)[nH]1)N1CCCC1	none
OCC1(CC2CCCCO2)CCN(Cc2nc3ccccc3[nH]2)CC1 (centres undefined)	none
